# Laboratory results published in ChEMBL document CHEMBL1156833, “The discovery of MK-0674, an orally bioavailable cathepsin K inhibitor” (Bioorg Med Chem Lett, 2010).
# Legend:
# Homo sapiens [1] = organism: Homo sapiens; test: Selectivity ratio of IC50 for human cathepsin S to IC50 for humanized rabbit cathepsin K
# Homo sapiens [2] = organism: Homo sapiens; test: Selectivity ratio of IC50 for human cathepsin F to IC50 for humanized rabbit cathepsin K
# Cathepsin K = Cathepsin K (Homo sapiens, UniProt P43235); test: Inhibition of humanized rabbit cathepsin K
# Homo sapiens [3] = organism: Homo sapiens; test: Selectivity ratio of IC50 for human cathepsin L to IC50 for humanized rabbit cathepsin K
# Homo sapiens [4] = organism: Homo sapiens; test: Selectivity ratio of IC50 for human cathepsin B to IC50 for humanized rabbit cathepsin K
# [5] = Decrease in bone resorption assessed as corrected bone resorption measured as ratio of bone resorption IC50 x humanized rabbit cathepsin K IC50 to rabbit cathepsin K IC50 equation; format: functional, tissue-based, Bone element
# [6] = Oral bioavailability in squirrel monkey; format: ADME, organism-based; conditions: saimiri, in vivo
# [7] = Oral bioavailability in rat; format: ADME, organism-based; conditions: in vivo
# Summary of the method: (§1)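 Pharmacokinetics in rats, rabbits and rhesus monkeys after oral dosing in 1% methocel vehicle. Half-life and oral bioavailability were derived from the plasma profiles.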
# Canis familiaris [8] = test: Metabolic stability in dog at 25 mg/kg, po and 5 mg/kg, iv up to 24 hrs; format: ADME, organism-based, Canis lupus familiaris; conditions: in vivo
# Rattus norvegicus [9] = test: Metabolic stability in rat at 25 mg/kg, po after up to 24 hrs; format: ADME, organism-based; set-up: dose 25 mg/kg, route oral; conditions: in vivo
# Rattus norvegicus [10] = test: Metabolic stability in rat at 25 mg/kg, po and 5 mg/kg, iv up to 24 hrs; format: ADME, organism-based; conditions: in vivo
# Rattus norvegicus [11] = test: Metabolic stability in rat assessed as conversion to (S)-N-(1-cyanocyclopropyl)-2-((S)-1-(4'-((R)-2,2-difluoro-1-hydroxyethyl)biphenyl-4-yl)-2,2,2-trifluoroethylamino)-4-fluoro-4-methylpentanamide at 25 mg/kg, po; format: ADME, organism-based; set-up: dose 25 mg/kg, route oral; conditions: in vivo
# [12] = Half life in po dosed rhesus monkey; format: ADME, organism-based, Macaca mulatta; conditions: in vivo; summary of the method: as §1
# [13] = Metabolic stability in rabbit hepatocytes assessed as compound remaining; format: ADME, cell-based, Oryctolagus cuniculus, Hepatocyte
# [14] = Half life in po dosed rabbit; format: ADME, organism-based, Oryctolagus cuniculus; conditions: in vivo; summary of the method: as §1
# Hepatocyte [15] = test: Metabolic stability in rat hepatocytes assessed as compound remaining; format: ADME, cell-based
# [16] = Metabolic stability in rhesus monkey hepatocytes assessed as compound remaining; format: ADME, cell-based, Macaca mulatta, Hepatocyte
# [17] = Oral bioavailability in rhesus monkey; format: ADME, organism-based, Macaca mulatta; conditions: in vivo; summary of the method: as §1
# [18] = Half life in po dosed rat; format: ADME, organism-based; conditions: in vivo; summary of the method: as §1
# [19] = Oral bioavailability in rabbit; format: ADME, organism-based, Oryctolagus cuniculus; conditions: in vivo; summary of the method: as §1
# [20] = (§2) Metabolic stability in dog hepatocytes assessed as formation ratio of (S)-N-(1-cyanocyclopropyl)-2-((S)-1-(4'-((R)-2,2-difluoro-1-hydroxyethyl)biphenyl-4-yl)-2,2,2-trifluoroethylamino)-4-fluoro-4-methylpentanamide to (S)-N-(1-cyanocyclopropyl)-2-((S)-1-(4'-((S)-2,2-difluoro-1-hydroxyethyl)biphenyl-4-yl)-2,2,2-trifluoroethylamino)-4-fluoro-4-methylpentanamide; format: ADME, cell-based, Canis lupus familiaris, Hepatocyte
# Canis familiaris [21] = test: (§3) Metabolic stability in dog assessed as formation ratio of (S)-N-(1-cyanocyclopropyl)-2-((S)-1-(4'-((R)-2,2-difluoro-1-hydroxyethyl)biphenyl-4-yl)-2,2,2-trifluoroethylamino)-4-fluoro-4-methylpentanamide to (S)-N-(1-cyanocyclopropyl)-2-((S)-1-(4'-((S)-2,2-difluoro-1-hydroxyethyl)biphenyl-4-yl)-2,2,2-trifluoroethylamino)-4-fluoro-4-methylpentanamide at 25 mg/kg, po and 5 mg/kg, iv; format: ADME, organism-based, Canis lupus familiaris; conditions: in vivo
# Hepatocyte [22] = test: as §2, with “human” for “dog”; format: ADME, cell-based
# Rattus norvegicus [23] = test: as §3, with “rat” for “dog”; format: ADME, organism-based; conditions: in vivo
# Hepatocyte [24] = test: as §2, with “rat” for “dog”; format: ADME, cell-based
# [25] = as §2, with “rabbit” for “dog”; format: ADME, cell-based, Oryctolagus cuniculus, Hepatocyte
Compound,Ratio IC50 (Homo sapiens [1]),Ratio IC50 (Homo sapiens [2]),IC50 (Cathepsin K),Ratio IC50 (Homo sapiens [3]),Ratio IC50 (Homo sapiens [4]),IC50 [5],bioavailability [7],further results
Cc1csc(-c2ccc([C@H](N[C@@H](CC(C)(C)F)C(=O)NC3(C#N)CC3)C(F)(F)F)cc2)n1,777,1980,0.3 nM,18800,4040,14 nM,10%,bioavailability [6]: 5%
[2H][C@@](O)(c1ccc(-c2ccc([C@H](N[C@@H](CC(C)(C)F)C(=O)NC3(C#N)CC3)C(F)(F)F)cc2)cc1)C(F)F,–,–,–,–,–,–,–,Stability (Canis familiaris [8]): Stable; Stability (Rattus norvegicus [9]): Stable; Stability (Rattus norvegicus [10]): Stable; Stability (Rattus norvegicus [11]): Unstable
CC(C)(F)C[C@H](N[C@@H](c1ccc(-c2ccc3ncccc3c2)cc1)C(F)(F)F)C(=O)NC1(C#N)CC1,44,–,0.4 nM,6020,3000,8 nM,–,–
CC(C)(F)C[C@H](N[C@@H](c1ccc(-c2ccc([C@@H](O)C(F)F)cc2)cc1)C(F)(F)F)C(=O)NC1(C#N)CC1,243,1460,0.4 nM,11900,1160,10 nM,122%,half-life [12]: 660 min; Stability [13]: 93%; half-life [14]: 840 min; Stability (Hepatocyte [15]): 95%; Stability [16]: 93%; bioavailability [17]: 64%; half-life [18]: 420 min; bioavailability [19]: 70%
CC(C)(F)C[C@H](N[C@@H](c1ccc(-c2ccc(S(C)(=O)=O)nc2)cc1)C(F)(F)F)C(=O)NC1(C#N)CC1,28,–,2.6 nM,1300,725,8 nM,–,–
CC(C)(F)C[C@H](N[C@@H](c1ccc(-c2ccc(C(=O)C(F)F)cc2)cc1)C(F)(F)F)C(=O)NC1(C#N)CC1,–,–,–,–,–,–,–,Stability (Canis familiaris [8]): Stable; Ratio [20]: 5; Stability (Rattus norvegicus [9]): Stable; Ratio (Canis familiaris [21]): 5; Ratio (Hepatocyte [22]): > 200; Stability (Rattus norvegicus [10]): Stable; Ratio (Rattus norvegicus [23]): > 10; Ratio (Hepatocyte [24]): 24; Ratio [25]: 48
CC(C)(F)C[C@H](N[C@@H](c1ccc(-c2ccc(S(C)(=O)=O)cc2)cc1)C(F)(F)F)C(=O)NC1(C#N)CC1 [ODANACATIB],300,3230,0.2 nM,15000,5170,5 nM,–,–
[2H][C@](O)(c1ccc(-c2ccc([C@H](N[C@@H](CC(C)(C)F)C(=O)NC3(C#N)CC3)C(F)(F)F)cc2)cc1)C(F)F,–,–,–,–,–,–,–,Stability (Canis familiaris [8]): Stable; Stability (Rattus norvegicus [9]): Stable; Stability (Rattus norvegicus [10]): Stable; Stability (Rattus norvegicus [11]): Unstable
CC(C)(F)C[C@H](N[C@@H](c1ccc(-c2ccc(C3(C(N)=O)CC3)cn2)cc1)C(F)(F)F)C(=O)NC1(C#N)CC1,849,3440,0.5 nM,3700,3920,35 nM,–,–
CC(C)(F)C[C@H](N[C@@H](c1ccc(-c2ccc(C(C)(C)O)cc2)cc1)C(F)(F)F)C(=O)NC1(C#N)CC1,715,2410,0.2 nM,28900,2200,10 nM,24%,half-life [18]: < 60 min
C[C@H](C(N)=O)c1ccc(-c2ccc([C@H](N[C@@H](CC(C)(C)F)C(=O)NC3(C#N)CC3)C(F)(F)F)cc2)cc1,693,3590,0.2 nM,21300,1440,35 nM,–,–
CC(C)(F)C[C@H](N[C@@H](c1ccc(-c2ccc(C3(O)CC3)cc2)cc1)C(F)(F)F)C(=O)NC1(C#N)CC1,106,1150,0.2 nM,11000,1420,13 nM,–,–
CC(C)(F)C[C@H](N[C@@H](c1ccc(-c2ccc(C3(C(N)=O)CC3)cc2)cc1)C(F)(F)F)C(=O)NC1(C#N)CC1,766,2380,0.2 nM,11100,1560,12 nM,8%,bioavailability [6]: 5%
CC(C)(F)C[C@H](N[C@@H](c1ccc(-c2ccc(C3(O)CC3)cn2)cc1)C(F)(F)F)C(=O)NC1(C#N)CC1,210,2760,0.3 nM,18000,3640,–,7%,–
CC(C)(F)C[C@H](N[C@@H](c1ccc(-c2ccc([C@H](O)C(F)F)cc2)cc1)C(F)(F)F)C(=O)NC1(C#N)CC1,197,1600,0.4 nM,14100,1470,7 nM,86%,half-life [12]: 360 min; Stability [13]: 70%; half-life [14]: 480 min; Stability (Hepatocyte [15]): 94%; Stability [16]: 88%; bioavailability [17]: 139%; half-life [18]: 600 min; bioavailability [19]: 132%
